KCNQ1 act = potentiators or activators of KCNQ1 channel, primary screen, cell-based, thallium flux, high-throughput; Potassium voltage-gated channel subfamily KQT member 1 (Homo sapiens), P51787; CHO-K1 KCNQ1, thallium flux FluxOR fluorescence; stronger effect = higher value; B-score at 10 µM; actives 0.35% (n = 310,000);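 active means fluorescence ratio B-score, a plate-corrected score, at least three library SD, with initial intensity B-score within 5 SD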
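Assay system: stable KCNQ1 CHO-K1 line; medium: assay buffer, equal DMSO in all wells; timing: 90 min dye loading and 20 min compound exposure, both at room temperature; technique: kinetic FluxOR thallium fluorescence, 10-s 1-Hz baseline, 110-s post-stimulus read; read-out basis: B score of baseline-normalized fluorescence ratio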
KCNK9 block = KCNK9 potassium channel inhibitors, primary screen, HEK293 cells, thallium flux. FluxOR thallium flux fluorescence; stronger effect = lower value. actives 1.2% (n = 310,000). B-score at 10 µM;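 active means ratio B-score over 3 SD below the library mean, with starting fluorescence within 5 SD of its mean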;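 further: negative B-score means less thallium flux so channel inhibition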
Kir21 block = inhibitors of mouse Kir2.1 inward-rectifier potassium channel; actives 0.85% (n = 310,000); Inward rectifier potassium channel 2 (Mus musculus), P35561; B-score at 10 µM; HEK293-Kir2.1, FluxOR thallium flux fluorescence; stronger effect = lower value;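 active means fluorescence ratio B-score at or below minus 3 SD of library scores, with starting-brightness B-score within 2 SD, cut at about -4.2 in these data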;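 further: channel flux triggered by added potassium and thallium sulfate stimulus; B-score of peak minus minimum fluorescence over baseline after thallium stimulus; more negative B-score means stronger Kir2.1 block with less thallium influx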
hERG rescue = hERG rescue from dofetilide block, primary screen, cell-based, CHO-hERG, FluxOR thallium flux, dofetilide IC70; Voltage-gated inwardly rectifying potassium channel KCNH2 (Homo sapiens), Q12809; dofetilide IC70 present; activation (rescue from dofetilide block), less the hit threshold, % at 10 µM; actives 0.51% (n = 310,000); AID 1511, 2009;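 active means activation above the mean of controls blocked by dofetilide plus 5 SD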;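 further: thallium influx through hERG after potassium depolarization seen as dye fluorescence rise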
KCNQ1 inh = inhibitors of human KCNQ1 channel, primary screen, cell-based, thallium flux, high-throughput. Potassium voltage-gated channel subfamily KQT member 1 (Homo sapiens), P51787. CHO-K1 KCNQ1, FluxOR thallium flux fluorescence; stronger effect = higher value. B-score at 10 µM. actives 1.3% (n = 310,000). AID 2642, 2010;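 active means compounds whose thallium flux B-score, printed positive for inhibition, exceeds three library SD while starting fluorescence stays within three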;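 further: channel opened by potassium depolarization with thallium stimulus after 20 min compound exposure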
KCNK3 block = human KCNK3 channel inhibitors, primary screen, CHO cells, FluxOR thallium flux, B-score; Potassium channel subfamily K member 3 (Homo sapiens), O14649; actives 0.84% (n = 340,000); B-score at 10 µM; FluxOR fluorescence; stronger effect = lower value;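 active means B-score under library mean minus 4 SD, starting fluorescence ratio at most library mean plus 5 SD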;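 further: more negative B-score means stronger inhibition of thallium flux through KCNK3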
KCNK9 inh conf = KCNK9 potassium channel inhibitors, confirmation, HEK293 cells, thallium flux, duplicate; shares compounds with KCNK9 block; FluxOR thallium flux fluorescence; inhibition, % at 10 µM; actives 43% (n = 4,900);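 active means thallium signal inhibited by more than 5 SD of the compound-free buffer control wells, on both duplicate plates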;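 further: 0% = assay buffer control wells without compound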
Kir2-1 spec = mouse Kir2.1 channel inhibition, confirmation, selectivity assay for KCNK9 modulator project, cell-based, HEK293, thallium flux | AID 492993, 2010 | actives 4% (n = 4,900) | inhibition, % at 10 µM | Kir2.1 cells, FluxOR thallium flux fluorescence | shares compounds with KCNK9 block;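 active means thallium signal drop more than 5 SD beyond the mean of the no-compound control wells, seen in both duplicate plates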;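 further: signal is fluorescence rise after thallium addition divided by baseline fluorescence; plate controls were assay buffer only for no effect and full block by chlorpromazine control for full effect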
KCNK9 uninduced = thallium flux in non-induced HEK293 cells, confirmation, counter-screen for KCNK9 inhibitor project, cell-based, second counter screen, non-induced KCNK9-HEK293; actives 40% (n = 4,900); inhibition, % at 10 µM; shares compounds with KCNK9 block; FluxOR thallium flux; AID 492997, 2010;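 active means thallium signal drop beyond 5 SD of the untreated control mean, on both duplicate plates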;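 further: plate controls were buffer only IC0 wells for no effect and SID17386958 at its maximal inhibitory level for full effect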
* hit, by the source's call; i = inactive; x = no result shown. In the library only some 3.8% were active in any assay of this set; here they are far more common.

SMILES	KCNQ1 act	KCNK9 block	Kir21 block	hERG rescue	KCNQ1 inh	KCNK3 block	KCNK9 inh conf	Kir2-1 spec	KCNK9 uninduced
CN(C(=O)CSc1cc(Cl)ccc1Cl)C1CCS(=O)(=O)C1 (stereo not given)	x	x	x	x	x	i	x	x	x
COc1cc(OC)c2c(O)c3c(c(-c4c5c(c(O)c6c(OC)cc(OC)cc46)CO[C@@H](C)[C@H]5O)c2c1)[C@H](O)[C@H](C)OC3	i	i	-1.4	-6	i	i	i	i	i
COC(=O)C1=C(C)N(Cc2ccccc2)C(=NCc2cccc(C(F)(F)F)c2)N[C@H]1c1cccc(C(F)(F)F)c1	x	x	x	x	x	i	x	x	x
O=C(Nc1ccc(F)cc1F)c1sccc1SCc1cccc(C(F)(F)F)c1	i	-12*	-1.7	-14	8*	i	68%*	42%*	50%*
CCOC(=O)c1c(C(C)(C)C)oc2ccc(O)cc12	x	x	x	x	x	i	x	x	x
O=C(COC(=O)Cc1ccc(Br)cc1)NC1CCCCCC1	i	i	-2.9	-4	i	i	x	x	x
NC(=O)C1CCN(CC(=O)N2N=CCC2c2ccccc2)CC1 (stereo not given)	i	-8.9*	-0.32	-7	i	i	i	i	i
O=C(NCCC1=CCCCC1)c1ccc(Cl)c(S(=O)(=O)N2CCCCC2)c1	i	i	0.2	-5	i	i	i	i	i
CC(C)(C)OC(=O)N1CCC[C@H]1c1nnc(SCc2c(Cl)cccc2Cl)o1	i	i	-3.2	-16	i	i	x	x	x
CC(C)C[C@H](NC(=O)OC(C)(C)C)C(=O)N/N=C/C1=Cc2ccccc2OC1C (stereo not given in full)	i	-11*	0.23	-10	i	i	68%*	i	32%*
O=[N+]([O-])c1ccc2nc(NS(=O)(=O)c3ccccc3[N+](=O)[O-])sc2c1	i	i	0.35	-6	i	i	x	x	x
COc1ccc(COc2ccsc2C(=O)Nc2ccc(Cl)cc2)cc1	i	-9*	-0.28	-11	i	i	44%*	i	26%*
COc1ccc(CNC(=O)COC(=O)CN2C(=O)NC3(CCCC3)C2=O)cc1	x	x	x	x	x	i	x	x	x
Cn1c(=O)c2c(nc(CN3CCN(c4ccccc4F)CC3)n2CCCc2ccccc2)n(C)c1=O	i	i	0.39	-7	i	i	i	i	i
COc1ccccc1N1CCN(/N=C/C=C/c2ccccc2[N+](=O)[O-])CC1	i	i	-1.7	-2	i	i	i	i	i
COc1ccccc1NC(=O)CN1CCC(n2nnc3cc(F)ccc32)CC1	i	i	-0.41	-10	i	i	x	x	x
COc1cc(C2Nc3cc(C)c(C)cc3NC3=C2C(=O)CC(C)(C)C3)ccc1OC(C)=O (stereo not given)	i	i	-0.05	-5	i	i	x	x	x
Cc1nn(-c2cc(C(F)(F)F)ccc2Cl)c2nc(C(Cl)(Cl)Cl)[nH]c(=O)c12	i	i	0.54	-4	i	i	i	i	i
Cc1cc(Cl)ccc1NC(=O)/C=N/O	i	i	-1.1	-5	i	i	x	x	x
CCOC(=O)C1=CN(CC2CCCCC2)CCC1=O	x	x	x	x	x	i	x	x	x
CCCCc1ccc(-n2nnnc2SCC(=O)Nc2cc(OC)c([N+](=O)[O-])cc2C)cc1	i	i	-0.76	-9	i	i	i	i	i
CN(C)c1cccc(C(=O)OCC(=O)N2CCc3ccccc3C2)c1	i	i	1.2	-8	i	i	i	i	i
Cc1c(CCOC(=O)C23CC4(C)CC(C)(CC(C)(C4)C2)C3)sc[n+]1CC(=O)c1ccccc1	i	i	-0.59	-7	i	i	x	x	x
COc1ccccc1NC(=O)CSc1nncs1	x	x	x	x	x	i	x	x	x
COCCNC(=O)c1onc(CSc2cc(C)ccc2C)c1C(=O)O	i	i	0	-7	i	i	x	x	x
SMILES	KCNQ1 act	KCNK9 block	Kir21 block	hERG rescue	KCNQ1 inh	KCNK3 block	KCNK9 inh conf	Kir2-1 spec	KCNK9 uninduced
Cc1ccc2c(CN3CCCCC3)cc(=O)oc2c1C	i	i	-0.78	-4	i	i	i	i	i
COc1ccccc1N1CCN(C(=O)c2oc3cc(C)cc(C)c3c2C)CC1	i	i	1.7	-13	i	i	i	i	i
CC(C)(C)c1ccc(SCCc2cccnc2)cc1	i	i	-0.54	0	i	i	i	i	i
Cc1nc(Nc2ccc(Cl)cc2Cl)sc1C(=O)Nc1ccccc1	i	i	-0.52	-6	i	i	i	i	i
c1ccc2c(c1)COC(CN1CCCCC1)OC2	i	i	0.02	-17	i	i	x	x	x
Cc1cc2cc(CN(Cc3cccs3)C(c3nnnn3C(C)(C)C)C(C)C)c3nnnn3c2cc1C (stereo not given)	i	-9.8*	-0.38	-9	i	i	59%*	i	49%*
O=c1c2cc(-c3ccccc3)sc2ncn1/N=C/c1ccco1	i	i	-1.8	-4	i	i	i	i	i
CCN(CC)c1ccc(NC(=O)c2ccccc2OCC(=O)OC)cc1	i	i	2.1	-7	i	i	x	x	x
O=C(CSc1nc(N2CCCCC2)nc(N2CCCCC2)n1)N1CCN(c2ccccc2)CC1	i	i	1.5	-2	i	i	i	i	i

Compound activity deposited in PubChem BioAssay by Johns Hopkins Ion Channel Center.
